Source: ChEMBL document CHEMBL4411269, “Required Immunoproteasome Subunit Inhibition Profile for Anti-Inflammatory Efficacy and Clinical Candidate KZR-616 ((2 S,3 R)- N-(( S)-3-(Cyclopent-1-en-1-yl)-1-(( R)-2-methyloxiran-2-yl)-1-oxopropan-2-yl)-3-hydroxy-3-(4-methoxyphenyl)-2-(( S)-2-(2-morpholinoacetamido)propanamido)propenamide)” (J Med Chem, 2018)
Calls of active or inactive are those of the source. No cut-off for these calls is given here.

What was measured:
Mus musculus [1] = assay: In vivo inhibition of proteosome beta 5 in Balb/c mouse kidney at 20 mg/kg, iv followed by dosing repeat on day 6, 8, 11, 13 and 15 and co-treated with 5 mg/kg, iv KZR-504 and measured on 1 hr post last dose; type: functional, organism-based
Summary of the method: (§1)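 BALB/c mice dosed iv bolus in 10% sulfobutyl ether−β-cyclodextrin/10 mM sodium citrate pH 3.5; tissues taken 1 h after administration. Splenocytes strained and red cells lysed; kidney frozen, then bead-homogenized. Hypotonic lysate (20 mM Tris pH 8, 5 mM EDTA) at 1 mg/mL (spleen) or 5 mg/mL (kidney) run in the ProCISE active-site ELISA. Background-subtracted, protein-normalized activity relative to vehicle animals; n = 3.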

PBMC [2] = assay: Antiinflammatory activity in human PBMC assessed as reduction in LPS-stimulated p40 subunit of […] expression at 125 nM preincubated for 1 hr followed by LPS stimulation measured after 24 hrs by ELISA; type: functional, cell-based
Summary of the method: (§2)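 Cryopreserved healthy-donor PBMC in RPMI 1640 with 5% heat-inactivated FBS, 250 000 cells/well. Compound (0.1% DMSO final) for 1 h at 37 °C, 5% CO2, then 4 washes with medium. Stimulated with 1 μg/mL LPS for 24 h; supernatant TNFα, IL-6 and IL-12/23p40 by electrochemiluminescent immunoassay. Mean level relative to DMSO controls, n = 6.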

Mus musculus [3] = assay: In vivo inhibition of proteosome beta 5 in Balb/c mouse kidney at 20 mg/kg, iv followed by dosing repeat on day 6, 8, 11, 13 and 15 and measured on 1 hr post last dose; type: functional, organism-based; summary of the method: as §1
[4] = Toxicity in Balb/c mouse assessed as effect on cage-side observations at 20 mg/kg, iv followed by dosing repeat on day 6, 8, 11, 13 and 15 and co-treated with 5 mg/kg, iv KZR-504 and measured until day 18; type: organism-based; conditions: in vivo
[5] = molecular target: T1, Proteasome subunit beta type-8 (Homo sapiens) (UniProt P28062); assay: Inhibition of LMP7 in human PBMC at 125 nM in presence of KZR-504 by ELISA
T1 sequence (whole entry): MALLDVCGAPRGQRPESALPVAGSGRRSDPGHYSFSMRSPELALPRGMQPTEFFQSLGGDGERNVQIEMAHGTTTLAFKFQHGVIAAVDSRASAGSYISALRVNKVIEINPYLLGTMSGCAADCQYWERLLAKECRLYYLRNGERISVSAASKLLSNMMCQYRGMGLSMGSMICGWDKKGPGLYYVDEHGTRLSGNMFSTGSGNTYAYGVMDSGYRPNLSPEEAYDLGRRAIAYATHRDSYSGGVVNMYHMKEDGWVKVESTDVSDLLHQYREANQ
Summary of the method: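 Cryopreserved healthy-donor human PBMC in RPMI 1640 with 5% heat-inactivated FBS, exposed to compound (0.1% DMSO final) for 1 h at 37 °C, 5% CO2, then washed. Subunit-specific active-site occupancy read by ProCISE: biotinylated active-site probe binding, denaturation, streptavidin capture, subunit-specific antibody and HRP chemiluminescence. Signal normalized to protein and expressed relative to DMSO controls.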

Mus musculus [6] = assay: In vivo inhibition of MECL-1 in Balb/c mouse splenocytes at 20 mg/kg, iv followed by dosing repeat on day 6, 8, 11, 13 and 15 and measured on 1 hr post last dose; type: functional, organism-based; summary of the method: as §1
[7] = molecular target: T2, Proteasome subunit beta type-9 (Homo sapiens) (UniProt P28065); assay: Inhibition of LMP2 in human PBMC at 125 nM by ELISA
T2 sequence (whole entry): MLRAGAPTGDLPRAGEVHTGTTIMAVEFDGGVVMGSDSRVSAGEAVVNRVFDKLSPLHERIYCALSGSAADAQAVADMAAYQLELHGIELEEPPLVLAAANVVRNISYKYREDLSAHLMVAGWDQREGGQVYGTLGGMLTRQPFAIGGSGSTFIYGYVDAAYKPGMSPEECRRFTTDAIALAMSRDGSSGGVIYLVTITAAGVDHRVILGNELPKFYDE

PBMC [8] = assay: Antiinflammatory activity in human PBMC assessed as reduction in LPS-stimulated TNF-alpha expression at 125 nM preincubated for 1 hr followed by LPS stimulation measured after 24 hrs by ELISA; type: functional, cell-based; summary of the method: as §2
[9] = molecular target: T3, Proteasome subunit beta type-8 (Homo sapiens, UniProt P28062); assay: Inhibition of LMP7 in human MOLT4 cells by ELISA; type: cell-based
T3 sequence (P28062 whole entry): T1 sequence (whole entry)

[10] = molecular target: Proteasome subunit beta type-2 (Mus musculus, UniProt Q9R1P3); assay: Inhibition of 20S proteosome beta 2 in mouse A20 cells by ELISA; type: cell-based
Chain of Proteasome subunit beta type-2 (Q9R1P3 whole entry): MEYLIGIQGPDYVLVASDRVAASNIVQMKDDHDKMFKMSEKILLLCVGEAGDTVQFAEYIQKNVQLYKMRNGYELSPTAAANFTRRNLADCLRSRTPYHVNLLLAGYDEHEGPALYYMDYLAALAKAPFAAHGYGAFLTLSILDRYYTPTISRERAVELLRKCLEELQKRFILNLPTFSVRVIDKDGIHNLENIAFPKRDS

PBMC [11] = assay: Antiinflammatory activity in human PBMC assessed as reduction in anti-CD3/CD28 antibody-stimulated IFN-gamma expression at 250 nM preincubated for 1 hr followed by anti-CD3/CD28 antibody stimulation measured after 24 hrs by ELISA; type: functional, cell-based
Summary of the method: (§3)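 Healthy-donor PBMC, thawed from cryopreservation, 250 000 cells/well in RPMI 1640/5% FBS. Pretreated 1 h at 37 °C with compound alone or combined (0.1% DMSO final), washed 4 times, then stimulated 24 h with anti-CD3 and anti-CD28 antibodies. TNFα and IFNγ in supernatants by electrochemiluminescent ELISA; expressed relative to DMSO-treated controls (n = 6).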

PBMC [12] = assay: Antiinflammatory activity in human PBMC assessed as reduction in LPS-stimulated IL-6 expression at 250 nM preincubated for 1 hr followed by LPS stimulation measured after 24 hrs by ELISA; type: functional, cell-based; summary of the method: as §2
PBMC [13] = assay: Antiinflammatory activity in human PBMC assessed as reduction in LPS-stimulated p40 subunit of […] expression at 250 nM preincubated for 1 hr followed by LPS stimulation measured after 24 hrs by ELISA; type: functional, cell-based; summary of the method: as §2
PBMC [14] = assay: Antiinflammatory activity in human PBMC assessed as reduction in anti-CD3/CD28 antibody-stimulated IFN-gamma expression at 250 nM preincubated for 1 hr followed by anti-CD3/CD28 antibody stimulation measured after 24 hrs in presence of KZR-504 by ELISA; type: functional, cell-based; summary of the method: as §3
[15] = Selectivity ratio of IC50 for MECL1 in mouse A20 cells to IC50 for MECL1 in human MOLT4 cells; type: cell-based
Mus musculus [16] = assay: Antiarthritic activity in type 2 collagen antibody/LPS induced Balb/c mouse assessed as reduction in disease burden at 5 mg/kg, iv followed by dosing repeat on day 6, 8, 11, 13 and 15 and measured until day 18; type: functional, organism-based
Summary of the method: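 CAIA in 7−8 week old female BALB/c mice on breeder chow. Induced with 1.75 mg of a 5-antibody anti-type II collagen cocktail iv on day 0, then 25 μg LPS ip on day 3. Dosed as single iv boluses in 10% (w/v) sulfobutyl ether−β-cyclodextrin/10 mM sodium citrate (pH 3.5); vehicle-treated group included.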

SMILES	inhibition (Mus musculus [1])	Activity (PBMC [2])	inhibition (Mus musculus [3])	Activity [4]	inhibition [5]	inhibition (Mus musculus [6])	inhibition [7]	Activity (PBMC [8])	IC50 [9] [µM]	IC50 [10] [µM]	Activity (PBMC [11])	Activity (PBMC [12])	Activity (PBMC [13])	Activity (PBMC [14])	Ratio IC50 [15]	Activity (Mus musculus [16])
COc1ccc(C[C@H](NC(=O)[C@@H](C)NC(=O)[C@H]2CC[C@H](O)CC2)C(=O)N[C@@H](CC2=CCCC2)C(=O)[C@@]2(C)CO2)cc1	Active	Active	Active	Non-Toxic	Active	Active	Active	inactive	–	–	–	–	–	–	–	–
Cc1ccc(CC[C@H](NC(=O)[C@H](Cc2ccccc2)NC(=O)[C@H](CC(C)C)NC(=O)CN2CCCCCC2)C(=O)[C@@]2(C)CO2)cc1	–	–	–	–	–	–	–	–	0.346	0.573	inactive	inactive	inactive	inactive	4	–
COc1ccc([C@@H](O)[C@H](NC(=O)[C@H](C)NC(=O)CN2CCOCC2)C(=O)N[C@@H](CC2=CCCC2)C(=O)[C@@]2(C)CO2)cc1 [ZETOMIPZOMIB]	–	–	–	–	–	–	–	–	0.039	0.857	Active	Active	Active	–	–	Active
